Test results: article PMC2094070 (Nucleic Acids Research, 2007)

Experiments:
[1] = tested on: wild-type M. smegmatis 70S ribosomes; test: Cell-free luciferase translation assay, wild-type ribosomes; assay type: biochemical; details: read-out: IC50, inhibition of luciferase synthesis; Mycobacterium smegmatis wild-type ribosomes; coupled transcription–translation, 37°C, 60 min
[2] = tested on: cytosolic ribosomes in rabbit reticulocyte lysate; test: Rabbit reticulocyte translation assay; assay type: biochemical; details: read-out: IC50, inhibition of luciferase synthesis, luciferase mRNA, 30°C, 90 min
Procedure, shortened: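 Rabbit reticulocyte lysate supplied cytosolic ribosomes to translate firefly luciferase control mRNA (500 ng), with amino acids (100 μM each) and RNasin. Aminoglycosides were added as serial dilutions, then incubated at 30°C for 90 min. Luciferase substrate was added and luminescent activity read. IC50 and the 100% value came from best-fit nonlinear regression.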

[3] = tested on: M. smegmatis mutants carrying human–bacterial hybrid ribosomes (Homo sapiens helix 44 decoding site); test: MIC broth microdilution, cells with human-bacterial hybrid ribosomes; assay type: cell-based, Mycobacterium smegmatis; details: for Relative resistance (ratio of mutant to wild-type MIC): human hybrids versus wild-type M. smegmatis; for MIC: M. smegmatis cells with Homo sapiens hybrid ribosomes, 37°C, 72 h
[4] = tested on: M. smegmatis Leishmania hybrids (Leishmania/Trypanosoma decoding site); test: MIC broth microdilution, cells with Leishmania/Trypanosoma hybrid ribosomes; assay type: cell-based, Mycobacterium smegmatis; details: for Relative resistance (ratio of mutant to wild-type MIC): Leishmania hybrids versus wild-type M. smegmatis; for MIC: M. smegmatis cells with Leishmania/Trypanosoma hybrid ribosomes, 37°C, 72 h
[5] = tested on: Mycobacterium smegmatis wild-type; test: MIC broth microdilution, wild-type strain; assay type: cell-based; details: 37°C, 72 h
[6] = tested on: Mycobacterium smegmatis hybrids with a Blastocrithidia decoding region; test: MIC broth microdilution, cells with Blastocrithidia hybrid ribosomes; assay type: cell-based; details: M. smegmatis cells with Blastocrithidia hybrid ribosomes; 37°C, 72 h

Row | Compound | IC50 [1] [nM] | IC50 [2] [µM] | Relative resistance (ratio of mutant to wild-type MIC) [3] | Relative resistance (ratio of mutant to wild-type MIC) [4] | MIC [5] [µg/mL] | MIC [3] [µg/mL] | MIC [6] [µg/mL] | MIC [4] [µg/mL]
1 | NC[C@H]1O[C@H](O[C@H]2[C@H](O)[C@@H](O[C@H]3O[C@H](CO)[C@@H](O)[C@H](N)[C@H]3O)[C@H](N)C[C@@H]2N)[C@H](N)C[C@@H]1O [Tobramycin, tobramycin] | 20 | 38 | ≥ 1024 | ≥ 1024 | – | – | – | –
2 | kanamycin A | 50 | 67 | ≥ 1024 | ≥ 1024 | 1 | >1024 | 1 | >1024
3 | CN[C@@H]1[C@@H](O)[C@@H](O[C@@H]2[C@@H](O)[C@H](O[C@H]3O[C@H]([C@@H](C)O)[C@@H](O)[C@H](O)[C@H]3N)[C@@H](N)C[C@H]2N)OC[C@]1(C)O [Geneticin, geneticin (G418)] | 30 | 0.2 | – | – | – | – | – | –
4 | NC[C@@H]1O[C@H](O[C@H]2[C@@H](O)[C@H](O[C@@H]3[C@@H](O)[C@H](N)C[C@H](N)[C@H]3O[C@H]3O[C@H](CO)[C@@H](O)[C@H](O)[C@H]3N)O[C@@H]2CO)[C@H](N)[C@@H](O)[C@@H]1O [Paromomycin, paromomycin] | 30 | 9.2 | ≥ 1024 | – | – | – | – | –
5 | neomycin | 40 | 18 | ≥ 1024 | ≥ 1024 | 0.5 | >1024 | 1 | >1024
6 | CNC(C)C1CCC(N)C(OC2C(N)CC(N)C(OC3OCC(C)(O)C(NC)C3O)C2O)O1 (stereo not shown) [Gentamicin, gentamicin] | – | – | ≥ 1024 | ≥ 1024 | – | – | – | –
7 | CCN[C@@H]1C[C@H](N)[C@@H](O[C@H]2OC(CN)=CC[C@H]2N)[C@H](O)[C@H]1O[C@H]1OC[C@](C)(O)[C@H](NC)[C@H]1O [Netilmicin, netilmicin] | 50 | 58 | ≥ 1024 | ≥ 1024 | – | – | – | –
